The source of these data is ChEMBL document CHEMBL1287804, “Synthesis, binding studies and molecular modeling of novel cannabinoid receptor ligands” (Bioorg Med Chem, 2010).

The target of assay [1] is T1, Cannabinoid receptor 1 (Homo sapiens, UniProt P21554). The assay can be described thus: Displacement of [3H]-CP-55940 from human recombinant CB1 receptor expressed in HEK293 cells at 10 uM. Format: cell-based. The gist of the method: (§1)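 Radioligand binding with human recombinant CB1 and CB2 receptors. The highest concentration tested was 10 µM, and percent displacement was recorded at that concentration. IC50 and Ki were calculated for each receptor. The selectivity index is Ki(CB1)/Ki(CB2).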

Assay [2] deals with T1, Cannabinoid receptor 1. The assay can be described thus: Displacement of [3H]-CP-55940 from human recombinant CB1 receptor expressed in HEK293 cells. Format: cell-based. The gist of the method: as §1
In general terms: Displacement assays read how much labelled ligand stays bound in the presence of the test substance.

Assay [3] addresses T2, Cannabinoid receptor 2 (Homo sapiens, UniProt P34972). In words: Displacement of [3H]-CP-55940 from human recombinant CB2 receptor expressed in HEK293 cells at 10 uM. Format: cell-based. The gist of the method: as §1
Assay [4] concerns the target T2, Cannabinoid receptor 2. The assay can be described thus: Displacement of [3H]-CP-55940 from human recombinant CB2 receptor expressed in HEK293 cells. Format: cell-based. The gist of the method:
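Radioligand binding assay on human recombinant CB2 receptor. The read-out was percent displacement of radioligand at the highest concentration tested. IC50 values were determined, and Ki values were calculated from them.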

For assay [5], the target named is T3, Fatty-acid amide hydrolase 1 (Rattus norvegicus) (UniProt P97612).
T3 sequence (whole entry): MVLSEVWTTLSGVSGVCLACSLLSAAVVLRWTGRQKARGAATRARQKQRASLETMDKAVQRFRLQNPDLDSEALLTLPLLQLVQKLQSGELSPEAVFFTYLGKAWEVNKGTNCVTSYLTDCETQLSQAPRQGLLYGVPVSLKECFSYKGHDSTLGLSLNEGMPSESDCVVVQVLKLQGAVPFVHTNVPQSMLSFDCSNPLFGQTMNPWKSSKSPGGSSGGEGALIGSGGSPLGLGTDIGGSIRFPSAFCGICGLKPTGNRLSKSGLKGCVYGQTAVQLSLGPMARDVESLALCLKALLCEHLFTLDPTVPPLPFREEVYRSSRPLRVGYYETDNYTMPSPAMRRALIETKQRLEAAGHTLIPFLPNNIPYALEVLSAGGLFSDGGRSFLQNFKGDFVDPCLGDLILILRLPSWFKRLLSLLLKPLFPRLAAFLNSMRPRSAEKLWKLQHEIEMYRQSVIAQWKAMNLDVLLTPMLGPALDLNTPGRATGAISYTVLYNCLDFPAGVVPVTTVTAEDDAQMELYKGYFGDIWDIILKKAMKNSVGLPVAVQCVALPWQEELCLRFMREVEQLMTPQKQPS
In words: Inhibition of FAAH-mediated [14C]anandamide hydrolysis in rat brain membrane assessed as [14C]-ethanolamine production up to 50 uM after 30 mins by scintillation counting. Format: cell membranes.

The species named for assay [6] is Homo sapiens. The assay can be described thus: Selectivity index, ratio of Ki for human recombinant CB1 receptor to Ki for human recombinant CB2 receptor. Summed up: as §1

Active and inactive are the calls of the source. The rule behind the calls is not given here. Some results are limits rather than exact numbers.

T2 sequence (P34972 whole entry): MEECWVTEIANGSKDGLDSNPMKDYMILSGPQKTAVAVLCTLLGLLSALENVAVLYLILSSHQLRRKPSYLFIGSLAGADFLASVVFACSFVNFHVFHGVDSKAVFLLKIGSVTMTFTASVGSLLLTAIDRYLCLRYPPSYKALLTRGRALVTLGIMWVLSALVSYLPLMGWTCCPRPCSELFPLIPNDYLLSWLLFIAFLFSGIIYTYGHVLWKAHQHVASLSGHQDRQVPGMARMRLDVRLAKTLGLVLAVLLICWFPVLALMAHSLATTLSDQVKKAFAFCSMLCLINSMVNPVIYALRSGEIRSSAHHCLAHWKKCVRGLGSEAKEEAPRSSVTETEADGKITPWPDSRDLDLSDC
T1 sequence (P21554 whole entry): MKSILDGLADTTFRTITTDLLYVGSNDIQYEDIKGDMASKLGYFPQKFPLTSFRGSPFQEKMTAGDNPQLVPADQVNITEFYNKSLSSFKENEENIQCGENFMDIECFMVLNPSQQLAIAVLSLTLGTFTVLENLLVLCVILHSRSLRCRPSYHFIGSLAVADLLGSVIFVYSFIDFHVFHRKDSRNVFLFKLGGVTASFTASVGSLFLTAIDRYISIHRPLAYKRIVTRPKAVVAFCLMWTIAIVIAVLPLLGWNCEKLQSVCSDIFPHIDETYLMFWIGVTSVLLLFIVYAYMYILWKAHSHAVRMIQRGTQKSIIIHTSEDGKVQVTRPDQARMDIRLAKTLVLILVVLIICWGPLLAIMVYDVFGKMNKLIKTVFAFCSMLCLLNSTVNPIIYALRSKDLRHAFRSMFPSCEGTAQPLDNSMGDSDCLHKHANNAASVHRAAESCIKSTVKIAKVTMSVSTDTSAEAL

Take `O=C(CCC(=O)N1CCOCC1)c1ccc(-c2ccccc2)cc1`: the Activity was determined as 12.2% in assay [1] and 14.9% in assay [3]. Also, the IC50 in assay [2] and in assay [4] was over 10 µM in each case. For the same molecule, the Ki in assay [2] and in assay [4] was over 10 µM in each case. Also, in assay [5], the inhibition result is “inactive”.

As to `O=C(O)CCC(=O)/C=C/c1ccc2ccccc2c1`, the Activity in assay [1] was found to be 11.8%; in assay [3] it was 13.7%. Further, the 50% inhibitory concentration (IC50) in assay [2] and in assay [4] was over 10 µM in each case. Besides, the Ki in assay [2] and in assay [4] was over 10 µM each time. Besides, the inhibition entry in assay [5] is “inactive”.

As to `O=C(/C=C/c1ccc2ccccc2c1)CCC(=O)NCCO`, the figures for the Activity in assay [1] and in assay [3] were 0% and 56.5%, respectively. Further, the concentration for half-maximal inhibition (IC50) (in general, the concentration that inhibits the measured activity by half) was over 10 µM in assay [2] and 1 µM in assay [4]. The results for the inhibitory constant (Ki) in assay [2] and in assay [4] were over 10 µM and 1.03 µM, respectively. For the same molecule, the Ratio Ki in assay [6] is over 4.41. Besides, the inhibition result in assay [5] is “inactive”.

With `O=C(/C=C/c1ccc2ccccc2c1)CCC(=O)NC1CC1`, the Activity in assay [1] stood at 3.25%; in assay [3], 35.6%. In addition, the IC50 in assay [2] and in assay [4] was over 10 µM each time. Moreover, the inhibition constant Ki in assay [2] and in assay [4] was over 10 µM in each case. Moreover, the inhibition result in assay [5] was “inactive”.

As for `O=C(/C=C/c1ccc2ccccc2c1)CCC(=O)Nc1ccc(O)cc1`, the Activity in assay [1] and in assay [3] was under 50% throughout. For the same molecule, the IC50 in assay [2] and in assay [4] was over 10 µM throughout. Also, the Ki in assay [2] and in assay [4] was over 10 µM throughout. For the same molecule, in assay [5], the inhibition entry was “inactive”.

As to `COc1ccc(/C=C/C(=O)CCC(=O)Nc2ccc(O)cc2)cc1`, the Activity in assay [1] and in assay [3] was under 50% throughout. Besides, the IC50 in assay [2] and in assay [4] was over 10 µM in each case. Also, the inhibitory constant (Ki) in assay [2] and in assay [4] was over 10 µM throughout. Further, in assay [5], the inhibition entry is “inactive”.

`CCOC(=O)CNC(=O)CCCC(=O)/C=C/c1ccc2ccccc2c1`: the Activity in assay [1] stood at 41.5%; in assay [3], 41.7%. Moreover, the IC50 in assay [2] and in assay [4] was over 10 µM in each case. Moreover, the inhibitory constant (Ki) in assay [2] and in assay [4] was over 10 µM in each case. In assay [5], the inhibition entry was “inactive”.

Consider `COc1ccc(/C=C/C(=O)CCC(=O)NCCO)cc1OC`, for which the Activity in assay [1] and in assay [3] was under 50% in each case. In addition, the IC50 in assay [2] and in assay [4] was over 10 µM throughout. Besides, the Ki in assay [2] and in assay [4] was over 10 µM in each case. Besides, the inhibition entry in assay [5] is “inactive”.

As to `O=C(/C=C/c1ccc2ccccc2c1)CCC(=O)N(CCO)CCO`, the Activity in assay [1] was 1.81%; in assay [3], 27.3%. The IC50 in assay [2] and in assay [4] was over 10 µM in each case. The inhibition constant (Ki) in assay [2] and in assay [4] was over 10 µM throughout. Besides, the inhibition result in assay [5] is “inactive”.

On to `C[C@@H](CO)NC(=O)CCCC(=O)/C=C/c1ccc2ccccc2c1`, for which the Activity was over 10% in assay [1] and 37.7% in assay [3]. The IC50 in assay [2] and in assay [4] was over 10 µM throughout. The Ki in assay [2] and in assay [4] was over 10 µM in each case. For the same molecule, the inhibition entry in assay [5] was “inactive”.

In the case of `O=C(CCC(=O)NCCO)CCc1ccc(-c2ccccc2)cc1`, the Activity was 10.9% in assay [1] and 53% in assay [3]. The IC50 is over 10 µM in assay [2] and 8.85 µM in assay [4]. Moreover, the inhibition constant Ki (as a rule, the equilibrium dissociation constant of an inhibitor or competing ligand from its target) was over 10 µM in assay [2] and 2.25 µM in assay [4]. The Ratio Ki in assay [6] was over 4.44. In assay [5], the inhibition entry is “inactive”.

For the molecule `C[C@H](CO)NC(=O)CCC(=O)/C=C/c1ccc2ccccc2c1`, the Activity in assay [1] was found to be 2.48%; in assay [3] it was 38.3%. The half-inhibitory concentration (IC50) in assay [2] and in assay [4] was over 10 µM throughout. Further, the inhibition constant (Ki) in assay [2] and in assay [4] was over 10 µM in each case. Besides, the inhibition entry in assay [5] was “inactive”.

Turning to `O=C(/C=C/c1ccc(-c2ccccc2)cc1)CCC(=O)NCCO`, the Activity in assay [1] was 5.25%; in assay [3], 46.1%. Moreover, the concentration for half-maximal inhibition (IC50) in assay [2] and in assay [4] was over 10 µM each time. Moreover, the Ki in assay [2] and in assay [4] was over 10 µM each time. In addition, the inhibition entry in assay [5] is “inactive”.

`O=C(/C=C/c1ccc2ccccc2c1)CCCC(=O)N1CCCCC1`: the Activity amounted to 34% in assay [1] and 36.8% in assay [3]. Moreover, the half-maximal inhibitory concentration (IC50) in assay [2] and in assay [4] was over 10 µM throughout. The Ki in assay [2] and in assay [4] was over 10 µM in each case. Besides, the inhibition entry in assay [5] is “inactive”.

In the case of `O=C(/C=C/c1ccc2ccccc2c1)CCCC(=O)NCCO`, the Activity in assay [1] came to 4.58%; in assay [3], 72%. Moreover, the IC50 in assay [2] was over 10 µM; in assay [4], 4.08 µM. In addition, the inhibition constant (Ki) was over 10 µM in assay [2] and 1.03 µM in assay [4]. The Ratio Ki in assay [6] was over 9.71. In addition, in assay [5], the inhibition result is “inactive”.

Take `O=C(/C=C/c1ccc2ccccc2c1)CCCC(=O)NC1CC1`: the Activity turned out to be 15.3% in assay [1] and 56.7% in assay [3]. The half-maximal inhibitory concentration (IC50) is over 10 µM in assay [2] and 8.02 µM in assay [4]. For the same molecule, the figures for the Ki in assay [2] and in assay [4] were over 10 µM and 2.04 µM, respectively. Moreover, the Ratio Ki in assay [6] is over 4.9. Moreover, in assay [5], the inhibition result is “inactive”.

Regarding `O=C(/C=C/c1ccc2ccccc2c1)CCC(=O)N1CCCCC1`, the Activity in assay [1] and in assay [3] was under 50% throughout. For the same molecule, the half-inhibitory concentration (IC50) in assay [2] and in assay [4] was over 10 µM in each case. In addition, the inhibitory constant (Ki) in assay [2] and in assay [4] was over 10 µM in each case. The inhibition result in assay [5] is “inactive”.

In the case of `COc1ccc(/C=C/C(=O)CCC(=O)N2CCCCC2)cc1OC`, the Activity in assay [1] was under 50%; in assay [3], 50%. The IC50 in assay [2] and in assay [4] was over 10 µM throughout. Moreover, the Ki in assay [2] and in assay [4] was over 10 µM throughout. Further, the inhibition entry in assay [5] was “inactive”.

Turning to `CCOC(=O)CNC(=O)CCC(=O)/C=C/c1ccc2ccccc2c1`, the Activity in assay [1] came out at 5.73%; in assay [3], 54.6%. For the same molecule, the IC50 in assay [2] was over 10 µM; in assay [4], 9.82 µM. The inhibition constant Ki was over 10 µM in assay [2] and 2.5 µM in assay [4]. Further, in assay [6], the Ratio Ki is over 4. The inhibition result in assay [5] is “inactive”.

Consider `O=C(O)CCCC(=O)/C=C/c1ccc2ccccc2c1`, for which the Activity stood at 21.5% in assay [1] and 23.4% in assay [3]. The half-maximal inhibitory concentration (IC50) in assay [2] and in assay [4] was over 10 µM each time. For the same molecule, the Ki in assay [2] and in assay [4] was over 10 µM in each case. Besides, in assay [5], the inhibition result is “inactive”.
